From ChEMBL document CHEMBL1153507, “Synthesis, DNA intercalation and 3D QSAR analysis of cis-2,4,5-trisubstituted-1,3-dithiolanes as a novel class of antitumor agents” (2009)
Calls of active or inactive are those of the source. No cut-off for these calls is given here.

Assays:
Calf thymus DNA [1] = test: Binding affinity to calf thymus DNA by circular diachromic assay; format: nucleic-acid assay; conditions: Bos taurus
CCRF S-180 [2] = test: Antitumor activity against mouse S180 cells implanted in ICR mouse assessed as tumor weight at 44.64 umol/kg/day, ip administered for 7 consecutive days after 24 hrs of tumor implantation measured after 24 hrs post dose; format: functional
Procedure, shortened: (§1)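 Male ICR mice aged 10–12 weeks, housed at 21 °C on a natural light cycle, carried S180 tumors. 24 h after implantation they were randomized into groups of 10. Daily ip dosing in 0.2 ml normal saline for 7 days: test agents 44.64 µmol/kg/day, cytarabine 89.28 µmol/kg/day, saline as negative control. Mice were killed 24 h after the last dose and tumors weighed. Inhibition = (control − treated)/control tumor weight. Mean ± SD.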

Calf thymus DNA [3] = test: Binding affinity to calf thymus DNA by spectroscopy; format: nucleic-acid assay; conditions: Bos taurus
Procedure, shortened: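 UV-vis titration of calf thymus DNA (10 µM final) in PBS, pH 7.4. Compound from a 10 mM PBS stock was added in sequential aliquots to final 4–40 µM, and spectra were recorded after each addition. Compounds were transparent at 200–360 nm.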

Calf thymus DNA [4] = test: Binding affinity to calf thymus DNA assessed as hyperchromic effect by UV-vis spectrophotometry; conditions: Bos taurus
CCRF S-180 [5] = test: Antitumor activity against mouse S180 cells xenografted in ip dosed ICR mouse assessed as inhibition of tumor weight administered for 7 consecutive days after 24 of hrs tumor implantation measured after 24 hrs post dose; format: functional, organism-based; procedure, shortened: as §1
CCRF S-180 [6] = test: Antitumor activity against mouse S180 cells implanted in ICR mouse assessed as tumor weight at 89.28 umol/kg/day, ip administered for 7 consecutive days after 24 hrs of tumor implantation measured after 24 hrs post dose; format: functional; procedure, shortened: as §1

Row | Activity (Calf thymus DNA [1]) | Activity (Calf thymus DNA [3]) | Activity (Calf thymus DNA [4]) | Structure (SMILES) | Activity (CCRF S-180 [2]) | inhibition (CCRF S-180 [5]) | Activity (CCRF S-180 [6])
1 | Active | Active | Active | CSCC[C@H](N)C(=O)OC[C@@H]1S[C@H](CC=O)S[C@@H]1COC(=O)[C@@H](N)CCSC | 1.139 g |  | 
2 | Active | Active | Active | N[C@@H](Cc1ccc(O)cc1)C(=O)OC[C@@H]1S[C@H](CC=O)S[C@@H]1COC(=O)[C@@H](N)Cc1ccc(O)cc1 | 0.529 g | Dose-dependent effect | 
3 | Active | Active | Active | N[C@@H](Cc1c[nH]cn1)C(=O)OC[C@@H]1S[C@H](CC=O)S[C@@H]1COC(=O)[C@@H](N)Cc1c[nH]cn1 | 1.076 g |  | 
4 | Active | Active | Active | N[C@@H](Cc1c[nH]c2ccccc12)C(=O)OC[C@@H]1S[C@H](CC=O)S[C@@H]1COC(=O)[C@@H](N)Cc1c[nH]c2ccccc12 | 0.954 g |  | 
5 | Active | Active | Active | NC(=O)C[C@H](N)C(=O)OC[C@@H]1S[C@H](CC=O)S[C@@H]1COC(=O)[C@@H](N)CC(N)=O | 0.855 g |  | 
6 | Active | Active | Active | N[C@@H](Cc1ccccc1)C(=O)OC[C@@H]1S[C@H](CC=O)S[C@@H]1COC(=O)[C@@H](N)Cc1ccccc1 | 0.693 g | Dose-dependent effect | 
7 | Active | Active | Active | CC(C)C[C@H](N)C(=O)OC[C@@H]1S[C@H](CC=O)S[C@@H]1COC(=O)[C@@H](N)CC(C)C | 1.296 g |  | 
8 | Active | Active | Active | N[C@@H](CO)C(=O)OC[C@@H]1S[C@H](CC=O)S[C@@H]1COC(=O)[C@@H](N)CO | 1.493 g |  | 
9 | Active | Active | Active | C[C@H](N)C(=O)OC[C@@H]1S[C@H](CC=O)S[C@@H]1COC(=O)[C@H](C)N | 1.213 g |  | 

The next lines start with the compound.

Row | Structure (SMILES) | Activity (Calf thymus DNA [1]) | Activity (Calf thymus DNA [3]) | Activity (Calf thymus DNA [4]) | Activity (CCRF S-180 [2]) | inhibition (CCRF S-180 [5]) | Activity (CCRF S-180 [6])
10 | C[C@@H](O)[C@H](N)C(=O)OC[C@@H]1S[C@H](CC=O)S[C@@H]1COC(=O)[C@@H](N)[C@@H](C)O | Active | Active | Active | 1.087 g |  | 
11 | N=C(N)NCCC[C@H](N)C(=O)OC[C@@H]1S[C@H](CC=O)S[C@@H]1COC(=O)[C@@H](N)CCCNC(=N)N | Active | Active | Active | 0.778 g |  | 
12 | NCCCC[C@H](N)C(=O)OC[C@@H]1S[C@H](CC=O)S[C@@H]1COC(=O)[C@@H](N)CCCCN | Active | Active | Active | 0.989 g |  | 
13 | CC(C)[C@H](N)C(=O)OC[C@@H]1S[C@H](CC=O)S[C@@H]1COC(=O)[C@@H](N)C(C)C (mixture of isomers) | Active | Active | Active | 1.114 g |  | 
14 | Nc1ccn([C@@H]2O[C@H](CO)[C@@H](O)[C@@H]2O)c(=O)n1 [CYTARABINE] |  |  |  |  |  | 0.582 g
15 | NCC(=O)OC[C@@H]1S[C@H](CC=O)S[C@@H]1COC(=O)CN | Active | Active | Active | 0.723 g | Dose-dependent effect | 
16 | NC(=O)CC[C@H](N)C(=O)OC[C@@H]1S[C@H](CC=O)S[C@@H]1COC(=O)[C@@H](N)CCC(N)=O | Active | Active | Active | 1.061 g |  | 
17 | N[C@@H](CCC(=O)O)C(=O)OC[C@@H]1S[C@H](CC=O)S[C@@H]1COC(=O)[C@@H](N)CCC(=O)O | Active | Active | Active | 1.051 g |  | 
18 | CC[C@H](C)[C@H](N)C(=O)OC[C@@H]1S[C@H](CC=O)S[C@@H]1COC(=O)[C@@H](N)[C@@H](C)CC | Active | Active | Active | 1.064 g |  | 
19 | O=CC[C@H]1S[C@@H](COC(=O)[C@@H]2CCCN2)[C@@H](COC(=O)[C@@H]2CCCN2)S1 | Active | Active | Active | 1.446 g |  | 
